Assay results published in ChEMBL document CHEMBL1124115, “Synthesis and biological activity of CCK26-33-related analogues modified in position 31” (J Med Chem, 1988).
pEC50, pKi: −log10 of the molar value. Square brackets hold non-standard residues; d marks the D form. Peptide text beside a SMILES is read from it. * marks the point of attachment. sY = N[C@@H](Cc1ccc(OS(=O)(=O)O)cc1)C(=O)O; Nle = CCCC[C@H](N)C(=O)O; Boc = CC(C)(C)OC(=O)*

Columns and labels:
Cavia porcellus [1] = species on record: Cavia porcellus; assay: Potency in displacing [3H]Boc(Nle28,Nle31)-CCk27-33 from guinea pig pancreatic acini.; format: functional
In short: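 Radioligand binding on guinea pig pancreatic acini with [3H]Boc(Nle28,Nle31)-CCK27-33 at 0.5 nM (KD = 1 nM). Values are mean ± SEM of three separate experiments, each run in triplicate.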

Cavia porcellus [2] = species on record: Cavia porcellus; assay: Agonist activity by measuring the effect on amylase secretion from guinea pig acini.; format: functional
Mus musculus = species on record: Mus musculus; assay: Potency in displacing [3H]propionyl-CCK-8 from mouse brain membranes.; format: functional
In short: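 Displacement of [3H]propionyl-CCK8 at 0.4 nM (KD = 0.2 nM) from brain tissue. Data are mean ± SEM of three independent experiments, each in triplicate.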

Cavia porcellus [3] = species on record: Cavia porcellus; assay: Agonist activity by measuring the ability to stimulate the contraction of the isolated guinea pig ileum.; format: functional
Cholecystokinin receptor = biological target: T1, Cholecystokinin receptor (Mus musculus, UniProt O08786+P56481); assay: Potency in displacing [3H]propionyl-Cholecystokinin from mouse brain membranes.
T1 sequence (O08786 whole entry): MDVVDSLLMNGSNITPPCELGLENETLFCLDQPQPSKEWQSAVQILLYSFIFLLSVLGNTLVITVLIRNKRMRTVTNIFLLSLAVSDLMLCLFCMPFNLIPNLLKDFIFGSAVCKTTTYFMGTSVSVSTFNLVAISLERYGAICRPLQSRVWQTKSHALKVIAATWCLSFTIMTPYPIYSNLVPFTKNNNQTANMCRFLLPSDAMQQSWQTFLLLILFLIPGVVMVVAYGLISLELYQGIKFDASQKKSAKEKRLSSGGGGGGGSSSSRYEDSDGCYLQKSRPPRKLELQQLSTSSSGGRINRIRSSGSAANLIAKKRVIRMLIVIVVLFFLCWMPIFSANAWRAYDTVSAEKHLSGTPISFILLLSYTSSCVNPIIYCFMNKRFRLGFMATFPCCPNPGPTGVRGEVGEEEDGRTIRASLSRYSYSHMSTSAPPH
T1 sequence (P56481 whole entry): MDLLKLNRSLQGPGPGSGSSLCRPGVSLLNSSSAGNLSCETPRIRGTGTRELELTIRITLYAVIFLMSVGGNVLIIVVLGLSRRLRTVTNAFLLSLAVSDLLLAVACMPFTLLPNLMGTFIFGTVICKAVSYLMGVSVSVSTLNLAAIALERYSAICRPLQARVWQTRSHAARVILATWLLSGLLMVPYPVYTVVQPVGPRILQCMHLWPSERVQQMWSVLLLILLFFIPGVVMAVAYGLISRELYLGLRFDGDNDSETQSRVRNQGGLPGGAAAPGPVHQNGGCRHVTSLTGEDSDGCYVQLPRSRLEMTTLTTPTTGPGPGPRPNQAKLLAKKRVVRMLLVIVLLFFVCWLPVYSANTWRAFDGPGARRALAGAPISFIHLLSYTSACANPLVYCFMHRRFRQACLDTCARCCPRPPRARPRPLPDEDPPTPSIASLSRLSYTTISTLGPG
In short: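 Competition binding on brain membranes against [³H]propionyl-CCK₈ used at 0.4 nM (K_D = 0.2 nM). Values are mean ± SEM of three separate experiments, each run in triplicate.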

| SMILES | pKi (Cavia porcellus [1]) | pEC50 (Cavia porcellus [2]) | pKi (Mus musculus) | pEC50 (Cavia porcellus [3]) | Ki (Cholecystokinin receptor) [nM] |
| --- | --- | --- | --- | --- | --- |
| CCCC[C@H](NC(=O)[C@H](Cc1ccc(OS(=O)(=O)O)cc1)NC(=O)OC(C)(C)C)C(=O)NCC(=O)N[C@@H](Cc1c[nH]c2ccccc12)C(=O)N[C@H](CCCN)C(=O)N[C@@H](CC(=O)O)C(=O)N[C@@H](Cc1ccccc1)C(N)=O | 6.41 | 7.66 | 6.96 | 6.72 | – |
| CCCC[C@H](NC(=O)[C@H](Cc1ccc(OS(=O)(=O)O)cc1)NC(=O)OC(C)(C)C)C(=O)NCC(=O)N[C@@H](Cc1c[nH]c2ccccc12)C(=O)N[C@@H](C)C(=O)N[C@@H](CC(=O)O)C(=O)N[C@@H](Cc1ccccc1)C(N)=O (Boc-[sY][Nle]GWADF-NH2) | 5.96 | 7.60 | 7.85 | 6.96 | – |
| CCCC[C@H](NC(=O)[C@H](Cc1ccc(OS(=O)(=O)O)cc1)NC(=O)OC(C)(C)C)C(=O)NCC(=O)N[C@@H](Cc1c[nH]c2ccccc12)C(=O)N[C@@H](CCC(=O)O)C(=O)N[C@@H](CC(=O)O)C(=O)N[C@@H](Cc1ccccc1)C(N)=O (Boc-[sY][Nle]GWEDF-NH2) | < 5.00 | < 5.00 | < 5.00 | < 6.00 | – |
| CCCC[C@H](NC(=O)[C@H](Cc1ccc(OS(=O)(=O)O)cc1)NC(=O)OC(C)(C)C)C(=O)NCC(=O)N[C@@H](Cc1c[nH]c2ccccc12)C(=O)N[C@@H](Cc1ccccc1)C(=O)N[C@@H](CC(=O)O)C(=O)N[C@@H](Cc1ccccc1)C(N)=O (Boc-[sY][Nle]GWFDF-NH2) | 6.66 | 8.47 | 8.43 | 7.96 | – |
| CCCC[C@H](NC(=O)[C@H](Cc1ccc(OS(=O)(=O)O)cc1)NC(=O)OC(C)(C)C)C(=O)NCC(=O)N[C@@H](Cc1c[nH]c2ccccc12)C(=O)N[C@@H](CCCC)C(=O)N[C@@H](CC(=O)O)C(=O)N[C@@H](Cc1ccccc1)C(N)=O (Boc-[sY][Nle]GW[Nle]DF-NH2) | 8.54 | 9.80 | 9.89 | 9.40 | – |
| CSCC[C@H](NC(=O)[C@H](Cc1ccc(OS(=O)(=O)O)cc1)NC(=O)[C@@H](N)CC(=O)O)C(=O)NCC(=O)N[C@@H](Cc1c[nH]c2ccccc12)C(=O)N[C@@H](CCSC)C(=O)N[C@@H](CC(=O)O)C(=O)N[C@@H](Cc1ccccc1)C(N)=O [SINCALIDE] | 8.60 | 9.89 | – | 9.15 | 0.3 |
